Data on 29 compounds can be found in ChEMBL document CHEMBL1955830, “Substituted azaquinazolinones as modulators of GHSr-1a for the treatment of type II diabetes and obesity” (Bioorg Med Chem Lett, 2012).

Series [1] is described as follows: Antagonist activity at mouse GSH-R1a receptor expressed in HEK293 cells assessed as inhibition of ghrelin-induced calcium mobilization after 5 mins by FLIPR assay. It is filed as functional, cell-based. The conditions noted are these: HEK293, 5 min. The method, boiled down:
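Functional antagonism was measured as IC50 in a FLIPR Ca2+ mobilisation assay.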

The target in series [2] is Growth hormone secretagogue receptor type 1 (Homo sapiens, UniProt Q92847). The experiment in a line: Displacement of [125I]-Ghrelin from human GHSR membranes overexpressing GSH-R1a by scintillation counting. The method, boiled down:
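Binding affinity (Ki) at GHS-R1a was measured by 125I-ghrelin displacement using commercial human GHS-R1a membranes.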
In general terms: Displacement assays read how much labelled ligand stays bound in the presence of the test substance.

A further series relates to Rattus norvegicus. Briefly: Clearance in Sprague-Dawley rat at 1 mg/kg, iv. It counts as ADME, organism-based. More on the design: dose 1 mg/kg, route intravenous. To be noted: in vivo. The essentials:
(§1)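 Male Sprague-Dawley rats were dosed with compound formulated in 20% trappsol in water for injection as the vehicle.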

A short description of series [3]: AUC in Sprague-Dawley rat at 3 mg/kg, po. It counts as ADME, organism-based. More on the design: dose 3 mg/kg, route oral. The conditions noted are these: plasma. The essentials: as §1
A short description of series [4]: Volume of distribution at steady state in Sprague-Dawley rat at 1 mg/kg, iv. Details: dose 1 mg/kg, route intravenous. It counts as ADME, organism-based. The conditions noted are these: in vivo, read-out: Vdss. The essentials: as §1
Series [5] can be described thus: Oral bioavailability in Sprague-Dawley rat at 1 mg/kg. It counts as ADME, organism-based. To be noted: in vivo, 3 mg/kg, in the assay text read “3 mg/kg” for “1 mg/kg”. The essentials:
as §1

The nature of series [6]: Half life in Sprague-Dawley rat at 1 mg/kg, iv. More on the design: dose 1 mg/kg, route intravenous. The conditions noted are these: in vivo. It is filed as ADME, organism-based. The method, boiled down: as §1
The nature of series [7]: AUC in Sprague-Dawley rat at 1 mg/kg, iv. The conditions noted are these: plasma. More on the design: dose 1 mg/kg, route intravenous. It is filed as ADME, organism-based. The method, boiled down:
as §1

In series [8] the target is Voltage-gated inwardly rectifying potassium channel KCNH2 (Homo sapiens, UniProt Q12809). Briefly: Inhibition of human Erg by patch clamp assay. To be noted: for pIC50: human.
Chain of Voltage-gated inwardly rectifying potassium channel KCNH2 (Q12809 whole entry): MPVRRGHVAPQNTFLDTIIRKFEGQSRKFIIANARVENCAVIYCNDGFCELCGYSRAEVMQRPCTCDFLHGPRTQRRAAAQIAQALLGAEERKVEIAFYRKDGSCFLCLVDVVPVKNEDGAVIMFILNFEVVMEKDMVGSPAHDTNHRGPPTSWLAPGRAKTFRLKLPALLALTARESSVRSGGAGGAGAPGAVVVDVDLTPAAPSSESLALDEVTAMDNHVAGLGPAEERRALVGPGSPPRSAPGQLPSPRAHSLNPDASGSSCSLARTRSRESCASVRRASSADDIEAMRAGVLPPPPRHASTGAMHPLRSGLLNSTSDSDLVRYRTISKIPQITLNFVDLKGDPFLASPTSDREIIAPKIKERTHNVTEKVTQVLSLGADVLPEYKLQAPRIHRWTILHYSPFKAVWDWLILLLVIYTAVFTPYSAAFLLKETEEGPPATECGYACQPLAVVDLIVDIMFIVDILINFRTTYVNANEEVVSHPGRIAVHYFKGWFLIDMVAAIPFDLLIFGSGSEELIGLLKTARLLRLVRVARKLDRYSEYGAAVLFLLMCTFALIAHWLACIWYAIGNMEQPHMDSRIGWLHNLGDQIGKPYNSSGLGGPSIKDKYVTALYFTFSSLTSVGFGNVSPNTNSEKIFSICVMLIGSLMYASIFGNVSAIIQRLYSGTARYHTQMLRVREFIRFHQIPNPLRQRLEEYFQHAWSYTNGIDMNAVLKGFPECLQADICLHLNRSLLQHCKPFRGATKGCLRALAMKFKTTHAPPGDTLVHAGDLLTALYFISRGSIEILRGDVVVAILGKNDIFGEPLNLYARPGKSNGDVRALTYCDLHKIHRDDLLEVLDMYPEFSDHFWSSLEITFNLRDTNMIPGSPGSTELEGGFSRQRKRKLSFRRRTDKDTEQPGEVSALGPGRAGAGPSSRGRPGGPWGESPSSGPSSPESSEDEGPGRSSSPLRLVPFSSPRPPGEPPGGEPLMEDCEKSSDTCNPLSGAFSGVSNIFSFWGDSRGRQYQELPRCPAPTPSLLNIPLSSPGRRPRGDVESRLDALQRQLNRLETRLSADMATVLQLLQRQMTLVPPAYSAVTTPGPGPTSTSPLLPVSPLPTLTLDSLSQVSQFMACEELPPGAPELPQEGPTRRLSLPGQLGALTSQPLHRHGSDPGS
The target in a further series is hERG (KCNH2) (Homo sapiens, UniProt Q12809). Briefly: in vitro.
Chain of hERG (KCNH2) (Q12809 whole entry): as above
In series [9] the target is 5-hydroxytryptamine receptor 2B (Homo sapiens) (UniProt P41595). The experiment in a line: Inhibition of 5-HT2B at 10 uM.
Chain of 5-hydroxytryptamine receptor 2B (Homo sapiens) (P41595 whole entry): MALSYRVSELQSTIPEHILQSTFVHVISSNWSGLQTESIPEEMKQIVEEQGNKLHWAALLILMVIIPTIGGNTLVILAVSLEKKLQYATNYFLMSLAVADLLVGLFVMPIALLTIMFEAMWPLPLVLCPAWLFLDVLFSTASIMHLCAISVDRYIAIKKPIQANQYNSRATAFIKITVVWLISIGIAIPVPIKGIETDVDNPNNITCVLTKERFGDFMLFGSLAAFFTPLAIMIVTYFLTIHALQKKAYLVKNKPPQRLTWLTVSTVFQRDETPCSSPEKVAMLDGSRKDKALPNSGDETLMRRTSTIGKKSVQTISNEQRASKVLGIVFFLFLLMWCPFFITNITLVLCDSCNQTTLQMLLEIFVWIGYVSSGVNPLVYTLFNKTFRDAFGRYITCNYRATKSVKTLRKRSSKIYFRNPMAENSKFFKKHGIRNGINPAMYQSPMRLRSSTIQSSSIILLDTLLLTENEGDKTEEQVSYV
The target of series [10] is T1, Muscarinic acetylcholine receptor M1 (Homo sapiens) (UniProt P11229).
T1 sequence (whole entry): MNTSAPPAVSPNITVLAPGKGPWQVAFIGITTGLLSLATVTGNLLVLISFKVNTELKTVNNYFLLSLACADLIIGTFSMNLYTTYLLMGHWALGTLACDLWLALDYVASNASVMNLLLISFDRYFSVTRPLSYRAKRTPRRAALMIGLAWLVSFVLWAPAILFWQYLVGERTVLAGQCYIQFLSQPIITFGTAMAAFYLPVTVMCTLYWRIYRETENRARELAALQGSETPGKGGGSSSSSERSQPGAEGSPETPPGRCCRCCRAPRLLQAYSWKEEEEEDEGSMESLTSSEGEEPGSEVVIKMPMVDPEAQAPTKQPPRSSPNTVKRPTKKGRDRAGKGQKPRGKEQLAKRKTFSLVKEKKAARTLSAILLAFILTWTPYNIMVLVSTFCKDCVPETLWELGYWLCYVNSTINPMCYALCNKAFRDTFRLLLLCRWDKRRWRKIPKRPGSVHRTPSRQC
Briefly: Inhibition of muscarinic M1 receptor at 10 uM.

The target in series [11] is T2, Muscarinic acetylcholine receptor M2 (Homo sapiens) (UniProt P08172).
T2 sequence (whole entry): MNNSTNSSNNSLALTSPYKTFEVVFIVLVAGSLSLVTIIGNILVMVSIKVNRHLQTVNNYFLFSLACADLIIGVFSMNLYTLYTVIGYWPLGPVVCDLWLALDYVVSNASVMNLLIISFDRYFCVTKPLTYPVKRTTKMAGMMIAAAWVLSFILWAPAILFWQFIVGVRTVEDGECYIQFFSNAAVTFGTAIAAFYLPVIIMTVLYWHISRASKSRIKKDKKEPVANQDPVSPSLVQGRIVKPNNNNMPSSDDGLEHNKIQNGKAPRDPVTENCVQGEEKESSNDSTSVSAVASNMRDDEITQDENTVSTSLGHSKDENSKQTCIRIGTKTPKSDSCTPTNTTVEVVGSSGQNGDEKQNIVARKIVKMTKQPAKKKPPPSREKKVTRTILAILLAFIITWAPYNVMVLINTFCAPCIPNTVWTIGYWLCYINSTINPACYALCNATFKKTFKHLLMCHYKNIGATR
Briefly: Inhibition of muscarinic M2 receptor at 10 uM.

Molecules are shown by their SMILES. Some results are limits rather than exact numbers.

Chain of Growth hormone secretagogue receptor type 1 (Q92847 whole entry): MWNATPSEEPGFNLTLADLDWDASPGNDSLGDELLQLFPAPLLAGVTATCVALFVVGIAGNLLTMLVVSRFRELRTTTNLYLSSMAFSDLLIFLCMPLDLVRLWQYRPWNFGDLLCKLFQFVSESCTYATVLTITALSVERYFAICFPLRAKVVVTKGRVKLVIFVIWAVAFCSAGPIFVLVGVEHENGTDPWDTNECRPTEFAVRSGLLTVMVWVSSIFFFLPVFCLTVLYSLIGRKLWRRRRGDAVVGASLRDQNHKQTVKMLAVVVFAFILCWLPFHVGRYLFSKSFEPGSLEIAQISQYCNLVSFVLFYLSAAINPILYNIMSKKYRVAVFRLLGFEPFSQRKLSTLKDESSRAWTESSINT

On to `Cc1nc2ncc(Oc3ccc(-c4ccccc4)cc3)cc2c(=O)n1C[C@H]1CCCN(C(C)C)C1`, for which the IC50 in series [1] came to 131 nM. This compound also had a Ki in series [2] of 1.7 nM.
In the series on Rattus norvegicus, `Cc1nc2ccc(Oc3ccc(F)cc3)nc2c(=O)n1C[C@H]1CCCN(C(C)C)C1` registered a clearance of 32 mL/min/kg. In addition, in series [1], the IC50 amounted to 185 nM. In addition, the results for the AUC in series [3] and in series [7] were 941 ng·h/mL and 523 ng·h/mL, respectively. Further, the Vd in series [4] worked out at 11.9 L/kg. In addition, the bioavailability in series [5] amounted to 60%. The half-life in series [6] was 7.16 h. The compound further gave a Ki in series [2] of 2 nM.
As for `Cc1nc2ncc(Oc3ccc(Br)cc3F)nc2c(=O)n1C[C@H]1CCCN(C(C)C)C1`, in [1], the IC50 is 1.17 nM. Moreover, in series [2], the affinity corresponds to a Ki of 0.05 nM.
In the series with Rattus norvegicus, `Cc1nc2ncc(Oc3ccc(F)cc3)nc2c(=O)n1C[C@H]1CCCN(C(C)C)C1` came in with a clearance of 13 mL/min/kg. For the same compound, the IC50 in series [1] amounted to 587 nM. For the same compound, the AUC in series [3] and in [7] was 1170 ng·h/mL throughout. In addition, the Vd in [4] stood at 2.87 L/kg. The compound also returned a bioavailability in series [5] of 33%. This compound also showed a half-life in [6] of 3.01 h. This compound registered a Ki in series [2] of 3.1 nM.
With `Cc1nc2ncc(Oc3ccc(Cl)cc3F)nc2c(=O)n1C[C@H]1CCCN(C(C)C)C1`, in series [1], the IC50 is 102 nM. In addition, the affinity in [2], expressed as Ki, was 0.6 nM.
On the same counts, the results for `Cc1nc2ccc(Oc3ccc4c(c3)OCO4)nc2c(=O)n1C[C@H]1CCCN(C(C)C)C1` are 19.2 nM and 0.9 nM.
For `Cc1nc2ncc(Oc3ccc(Br)cc3F)cc2c(=O)n1C[C@H]1CCCN(C(C)C)C1`, the results for the IC50 in series [8] and in [1] were 1300 nM and 26 nM, respectively. Further, in series [2], the Ki was determined as 0.16 nM.
In series [8], `Cc1nc2cnc(Oc3cccc4cccnc34)cc2c(=O)n1C[C@H]1CCCN(C(C)C)C1` returned a 50% inhibitory concentration (IC50) of 25100 nM and a pIC50 of 4.6.
As for `Cc1nc2cnc(Oc3ccc(F)c4cccnc34)cc2c(=O)n1C[C@H]1CCCN(C(C)C)C1`, the IC50 worked out at 9400 nM in series [8] and 1440 nM in [1]. This compound came in with a Ki in series [2] of 6.6 nM.
Consider `COc1ccc(Cn2c(CCc3c[nH]c4ccccc34)nnc2[C@@H](Cc2c[nH]c3ccccc23)NC(=O)[C@@H]2CCCN2)c(OC)c1`, for which, in [1], the IC50 is 5.6 nM.
In series [8], `Cc1nc2cnc(Oc3ccc4ncsc4c3)cc2c(=O)n1C[C@H]1CCCN(C(C)C)C1` displayed an IC50 of 2400 nM and a pIC50 of 5.62. Also, the IC50 in series [1] is 29.2 nM. The compound also displayed a Ki in series [2] of 0.1 nM.
Consider `Cc1nc2ncc(Oc3ccc4c(c3)OCO4)nc2c(=O)n1C[C@H]1CCCN(C(C)C)C1`, for which the IC50 in series [1] is 16.5 nM. Further, in series [2], the affinity, expressed as Ki, was 1.5 nM.
In the case of `Nc1nc(N)c(-c2ccc(NC(=O)C3CC3)cc2)c(COCc2ccccc2)n1`, in series [1], the IC50 came out at 188 nM.
As for `Cc1nc2cnc(Oc3ccc(Cl)cc3F)cc2c(=O)n1C[C@H]1CCCN(C(C)C)C1`, in series [8], inhibition was half-maximal at 130 nM (IC50) and the pIC50 came out at 6.89. For the same compound, the IC50 in series [1] turned out to be 146 nM. Also, at hERG (KCNH2), the selectivity ratio worked out at 10. The compound also had a Ki in [2] of 0.2 nM.
`Cc1nc2ncc(Oc3ccc4c(c3)ncn4C)nc2c(=O)n1C[C@H]1CCCN(C(C)C)C1`: the IC50 in [1] was found to be 51.8 nM. This compound also had a Ki in series [2] of 5 nM.
On the same counts, the results for `Cc1nc2ncc(Oc3ccc(-c4ccccc4)cc3)nc2c(=O)n1C[C@H]1CCCN(C(C)C)C1` are 80 nM and 0.27 nM.
`Cc1nc2ncc(Oc3ccc(F)c4cccnc34)nc2c(=O)n1C[C@H]1CCCN(C(C)C)C1`: the IC50 is more than 33000 nM in series [8] and 142 nM in [1]. In series [2], this compound displayed a Ki of 1.9 nM.
Regarding `Cc1nc2cnc(Oc3ccc4c(c3)ncn4C)cc2c(=O)n1C[C@H]1CCCN(C(C)C)C1`, the IC50 in [1] came out at 137 nM. This compound showed a Ki in series [2] of 0.5 nM.
On the same counts, the results for `Cc1nc2ncc(Oc3ccc4ncsc4c3)nc2c(=O)n1C[C@H]1CCCN(C(C)C)C1` are 5.7 nM and 0.26 nM.
The matching figures for `Cc1nc2ccc(Oc3ccc(Br)cc3F)nc2c(=O)n1C[C@H]1CCCN(C(C)C)C1`: 2.3 nM and 0.01 nM.
On the same counts, the results for `COc1ccc2cccc(Oc3ccc4nc(C)n(C[C@H]5CCCN(C(C)C)C5)c(=O)c4n3)c2n1` are 118 nM and 3.1 nM.
For `Cc1nc2ccc(Oc3ccc(-c4ccccc4)cc3)nc2c(=O)n1C[C@H]1CCCN(C(C)C)C1`, in [1], the IC50 is 37.7 nM. For the same compound, affinity in [2] was put at a Ki of 0.4 nM.
On to `Cc1nc2ccc(Oc3ccc(F)cc3)cc2c(=O)n1C[C@H]1CCCN(C(C)C)C1`, for which the inhibition in series [9], in series [10] and in [11] was more than 50% each time. In [1], the IC50 worked out at 141 nM. The affinity in [2], expressed as Ki, was 1 nM.
Consider `Cc1nc2ccc(Oc3ccc(F)c4cccnc34)nc2c(=O)n1C[C@H]1CCCN(C(C)C)C1`, for which the IC50 is 130 nM in series [8] and 131 nM in series [1]. Besides, the Ki in series [2] worked out at 2.6 nM.
As for `Cc1nc2ccc(Oc3ccc(Cl)cc3F)nc2c(=O)n1C[C@H]1CCCN(C(C)C)C1`, the clearance in the series with Rattus norvegicus was 24 mL/min/kg. For the same compound, in series [1], the IC50 was 2 nM. Further, the values for the AUC in series [3] and in [7] were 736 ng·h/mL and 695 ng·h/mL, respectively. The Vd in series [4] is 6.64 L/kg. This compound had a bioavailability in series [5] of 35%. Also, in series [6], the half-life was 4.71 h. This compound registered a Ki in [2] of 0.2 nM.
Turning to `Cc1nc2ncc(Oc3ccc(F)cc3)cc2c(=O)n1C[C@H]1CCCN(C(C)C)C1`, the IC50 in series [1] was 357 nM. Besides, the Ki in series [2] was found to be 6.7 nM.
On the same counts, the results for `Cc1nc2cnc(Oc3ccc4c(c3)OCO4)cc2c(=O)n1C[C@H]1CCCN(C(C)C)C1` are 86.5 nM and 0.3 nM.
The matching figures for `Cc1nc2cnc(Oc3ccc(F)cc3)cc2c(=O)n1C[C@H]1CCCN(C(C)C)C1`: 399 nM and 3.4 nM.
The matching figures for `Cc1nc2ccc(Oc3ccc4ncsc4c3)nc2c(=O)n1C[C@H]1CCCN(C(C)C)C1`: 2.7 nM and 0.01 nM.

A word on the IC50: it is the concentration at which inhibition is half-maximal. As usually defined, the Ki is a dissociation constant, usually derived from enzyme kinetics or from competition with a known ligand. Higher therefore signals weaker binding. One may read the clearance as the rate of elimination divided by the concentration. Usually AUC stands for the area under the concentration-time curve, a measure of exposure. What is called bioavailability is the share of a dose that reaches the circulation, judged against a reference dose that is usually intravenous. By half-life is commonly meant how long it takes for the measured level to halve. For orientation: pIC50 means the negative decadic logarithm of the IC50, by convention in mol/L. High values mean a small IC50, low ones a large IC50. The term inhibition denotes the drop in the measured response relative to a control, in per cent.
